This excerpt belongs to a sample that is enriched for hits.
LANA-nucl inh: inhibitors of KSHV LANA-nucleosome binding, primary screen, biochemical, fluorescence polarization, FITC-LANA1-23, chicken nucleosomes. FITC-LANA1-23 / chicken nucleosome fluorescence polarization; hits give low values. z-score (test concentration not listed). 51,000 compounds, 0.3% hits. AID 720717, 2013;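 active means both repeat wells score below -2 in polarization z-score versus plate sample wells, excluding overly bright wells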
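test system = FITC-LANA peptide and chicken nucleosomes | amount = 240 nM purified chicken nucleosomes (480 nM peptide binding sites), final | reagent = 50 nM FITC-LANA1-23 probe | medium = TEN-BT buffer, pH 7.5 | doses = single compound addition by pin transfer, 100 nL per well | timing = 10–45 min, room temperature | detection = fluorescence polarization | repeats = duplicate plates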
An asterisk follows results filed as active.

SMILES | LANA-nucl inh
CC(C)(C)OC(=O)N1CC=C2C(C1)C(c1cccc(F)c1)C(C#N)=C(N)C2(C#N)C#N (stereo not given) | 1.8
Cc1ccc(C)n1-c1sccc1C#N | 1.1
O=S(=O)(Nc1cccc(-c2ccc(N3CCCC3)nn2)c1)c1ccccc1 | 0.11
CCN(CC)Cc1c(O)ccc2c1O/C(=C\c1ccccc1Cl)C2=O | -3*
CCCN1CC=C2C(C#N)=C(N)C(C#N)(C#N)C(c3ccc(OCC(N)=O)cc3)C2C1 (stereo not given) | -1.3
CCn1c(O)c(C=Nc2cccc(Cl)c2)c(=O)[nH]c1=S | 0.35
O=C(c1ccco1)N1CCN(Cc2ccccc2)CC1 | -0.73
Cc1ccc(/C=N/c2sccc2C#N)cc1 | -6.5*
O=C(CN1CCN(C2c3ccccc3-c3ccccc32)CC1)c1ccc2c(c1)OCO2 | 0.0085
CCCCCCCCCCC/C=C\C/C=C\CCCC(=O)O | -0.48
COc1ccc(-c2noc(CNC(=O)/C=C/c3ccc(OC)c(OC)c3)n2)cc1 | 2.4
O=C(Nc1cc(C(=O)N2CCOCC2)ccc1N1CC2CC(C1)c1cccc(=O)n1C2)c1ccc(Br)o1 (stereo not given) | -0.94
CCCN1CC=C2C(C#N)=C(N)C(C#N)(C#N)C(C(C)C)C2C1 (stereo not given) | -4*
Cc1cc(SCCN2CCOCC2)nc2ccccc12 | 0.2
CCn1c(O)c(C=Nc2cccc(OC)c2)c(=O)[nH]c1=S | -0.78
CCC(=O)N1c2ccc(S(=O)(=O)CCC(=O)Nc3ccccc3OC)cc2CC1C (stereo not given) | -0.45
c1cnc2c(c1)NC1(CCCCC1)N2 | -3.6*
Cc1ccc2c(c1)sc(=NC(=O)C1=COCCO1)n2C | -1.7
Cc1ccc(C(=O)CNC(=O)C2Cc3ccccc3C(=O)O2)cc1 (stereo not given) | -0.95
O=C1NC2(CCCC2)Cc2ccccc21 | 0.003
O=C1Oc2ccccc2C2c3sc(=O)[nH]c3SC(c3ccccc3)C12 (stereo not given) | -0.44
CC(C)(N)COc1nonc1-c1ccccc1 | 0.7
CCOC(=O)c1c(-c2ccccc2)n2c3c(cccc13)SCC2 | 1
CCN1CC=C2C(C#N)=C(N)C(C#N)(C#N)C(C)C2C1 (stereo not given) | -2.5*
c1ccc(-c2noc3c2CNCC3)cc1 | 1
SMILES | LANA-nucl inh
CCN=C1S/C(=C\c2cn(CC(=O)NCc3ccco3)c3ccccc23)C(=O)N1CC | 0.005
CCCCC/C=C\C/C=C\CCCCCCCC(=O)O[C@@H](CO)COC(=O)CCCCCCCCCCCCCCCCC | -0.1
Cc1c(NC(=O)NCc2ccccc2)n(C)c(=O)n1-c1ccccc1 | -0.69
O=c1cc(CSC2=NCCS2)nc2sccn12 | -0.19
COC(CN(C)C(=O)C1CCC(CNS(=O)(=O)c2ccc(Cl)cc2)CC1)OC (stereo not given) | 2.7
N=C1/C(=C\c2cn(CCOc3ccccc3Cl)c3ccccc23)C(=O)N=C2SC=NN12 | -3.4*
CCOC(=O)CSC1=C(C#N)C(c2ccccc2Cl)C(C(=O)OC)C(=O)N1 (stereo not given) | 0.41

Screening results: PubChem, ICCB-Longwood Screening Facility, Harvard Medical School
